Experimental findings from ChEMBL document CHEMBL1122024, “Quantitative structure-inhibitory activity relationships of phenols and fatty acids for Bacillus subtilis spore germination” (J Med Chem, 1982) are described below.

A short description of data set [1]: Distribution coefficient (log D) was determined at pH 7.2.
Data set [2] can be described thus: physchem.
For data set [3], the system named is Bacillus subtilis. The data set is described as follows: microbe, parasite or virus in culture. The settings on record: read-out: I50. Type of data set: functional, organism-based.
For data set [4], the system named is Bacillus subtilis. The class given is functional.
The test system of data set [5] is Bacillus subtilis. Put plainly: Inhibitory activity on germination of Bacillus subtilis PCI219 spores was determined; No inhibition at 5e-2M. Type of data set: functional, organism-based. The method in brief:
(§1)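 Unheated B. subtilis PCI219 spores (about 2.2×10^8 cells per mL) were incubated with the test compound in 0.1 mM L-alanine germinant and 0.05 M phosphate buffer, pH 7.2, at 37 °C. Germination was followed as the decrease in absorbance at 650 nm. The rate was taken as the slope of the steepest linear portion and compared with an inhibitor-free control.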

Data set [6] relates to Bacillus subtilis.
Data set [7] deals with Bacillus subtilis. Put plainly: Inhibitory activity on germination of Bacillus subtilis PCI219 spores was determined; No inhibition at 5*10e-2 M. Type of data set: functional, organism-based. The method in brief: as §1
Data set [8] is described as follows: Dissociation constant was determined spectrophotometrically; Experiment 1. The class given is physicochemical.
Data set [9] in a line: physchem. The settings on record: octanol/water.

Molecules are shown by their SMILES.

For orientation: logD means the decadic logarithm of the distribution of all forms, ionised or not, between an organic phase and buffer at a given pH. A lower logD goes with lower lipophilicity. The term pKa denotes the negative logarithm of the acid dissociation constant. Take `O=[N+]([O-])c1cccc(O)c1` [3-NITRO-PHENOL]: in data set [1], the logD was 1.97. For the same compound, the pKa in the data set “physchem [2]” turned out to be 8.4. Besides, the IC50 in the data set with Bacillus subtilis [3] came out at 901 µM. For the same compound, the “Log 1/I50” value with Bacillus subtilis [4] is listed as 3.05 1/M.

For `Nc1ccc(O)cc1` [4-AMINOPHENOL], the pKa in “physchem [2]” was 10.3. The I50 result in the data set on Bacillus subtilis [5] is on record as “No inhibition”. The “Log 1/I50” value in the data set with Bacillus subtilis [6] is “No inhibition”.

Usually logP stands for the decadic logarithm of the partition coefficient of the neutral form, usually between octanol and water. Low values mean lower lipophilicity, high ones higher lipophilicity. For the compound `O=C(O)c1ccc(O)cc1` [PARABEN], the I50 entry in the data set with Bacillus subtilis [7] is “Not Active”. In data set [8], this compound yielded a pKa of 9.4. The logP in the data set “physchem [9]” is 1.57.
